Rows were chosen to be rich in hits. Some 2.7% of all compounds tested hit in one or more screens of this group.
DENV2 CPE rescue – inhibitors of DENV2 cytopathic effect, primary screen, cell-based, plate reader, single concentration | DENV2-infected cells, cytopathic effect rescue | CPE inhibition, % at 9.99 µM | 350,000 tested, 1.7% active | AID 651640, 2012; in the data active means CPE inhibition above about 20%, passing the limit was not always enough; inconclusive means no clear call, values can overlap the other calls; tested in BHK-21 cells;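 further: 0% = median of neutral control wells and 100% = median of positive control wells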
CaV13 ICDI inh – Disruptors of the CACNA1D IQ motif to Ca2+-dependent inactivation inhibitor domain association, primary screening, Förster resonance energy transfer in intact living …; HEK cells, CFP/YFP FRET ICDI-IQ, plate reader, 10 min; percent FRET-ratio fall versus neutral wells; AID 743397; 340,000 tested, 0.098% active; inhibition, % at 12.3 µM;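 active means mean replicate inhibition of at least 30% and at least 1% of replicates passing that level; inconclusive means only one of the two criteria is met; inactive means neither criterion is met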;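 further: 0% = median of the neutral control wells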
S100A4 inh HTS – inhibitors of S100A4-myosin IIA peptide binding, primary screen, biochemical, fluorescence polarization, TAMRA-MyoIIA peptide | 360,000 tested, 0.14% active | Protein S100-A4 (Homo sapiens), P26447 | AID 652163, 2013 | inhibition, % at 10.7 µM;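 active means mean inhibition of at least 70% across replicates, with every replicate also reaching that level; inconclusive means mean inhibition reaches 70% but some replicates fall short; inactive means mean inhibition below 70%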
Target sequence (P26447 whole entry, looked up): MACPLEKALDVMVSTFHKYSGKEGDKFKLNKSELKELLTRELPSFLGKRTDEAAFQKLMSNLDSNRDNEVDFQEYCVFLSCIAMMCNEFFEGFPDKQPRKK
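Test system: S100A4 monomer protein; Medium: HEPES pH 7.2 with CaCl2, KCl, NaCl, DTT, Triton; Probe or stimulus: TAMRA-labelled myosin IIA heavy-chain peptide probe, 5 nM; Doses: one dose per compound; Times: polarization read 5 min after assay mix addition, stable 5–60 min; Benchmarks: neutral control DMSO, positive control TFP.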
MLL AF4-AF9 inh – inhibitors of AF4 peptide binding to AF9, primary screen, biochemical, AlphaScreen, biotin-AF4 peptide, FLAG-AF9, single point. inhibition, % at 10 µM. 350,000 tested, 0.47% active. Protein AF-9 (Homo sapiens), P42568;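 active means every replicate reaching a set inhibition limit, whatever the replicate mean, cut at about 25% in these data; inconclusive means mean inhibition reaches that limit but some replicates miss it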;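 further: 0% = plate neutral control median and 100% = total signal loss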
Target sequence (P42568 whole entry, looked up): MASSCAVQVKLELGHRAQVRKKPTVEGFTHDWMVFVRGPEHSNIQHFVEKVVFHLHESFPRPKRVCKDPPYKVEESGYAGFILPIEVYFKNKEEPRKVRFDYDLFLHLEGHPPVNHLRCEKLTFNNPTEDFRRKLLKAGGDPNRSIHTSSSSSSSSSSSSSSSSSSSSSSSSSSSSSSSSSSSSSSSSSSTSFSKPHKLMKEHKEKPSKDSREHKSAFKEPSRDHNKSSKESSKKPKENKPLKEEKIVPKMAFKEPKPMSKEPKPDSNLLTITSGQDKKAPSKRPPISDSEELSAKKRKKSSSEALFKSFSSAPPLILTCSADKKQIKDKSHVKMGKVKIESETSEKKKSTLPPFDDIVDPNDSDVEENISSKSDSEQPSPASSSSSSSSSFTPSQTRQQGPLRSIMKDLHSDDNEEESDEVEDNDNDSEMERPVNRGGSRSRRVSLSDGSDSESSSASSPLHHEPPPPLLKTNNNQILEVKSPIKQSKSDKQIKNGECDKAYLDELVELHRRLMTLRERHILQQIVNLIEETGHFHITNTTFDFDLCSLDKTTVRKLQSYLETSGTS
SIRT5 block – SIRT5 desuccinylase inhibitors, primary screen, biochemical, fluorescence imaging, single point, set 5; Purified SirT5, succinyl-peptide AMC, trypsin-coupled fluorescence; inhibition, % at 15 µM; 330,000 tested, 1.1% active; NAD-dependent protein deacylase sirtuin-5, mitochondrial (Homo sapiens), Q9NXA8; in the data active means inhibition above about 15%; inconclusive means no clear call, values can overlap the other calls
* hit, by the source's call; ? = inconclusive; . = not tested or not shown; + = active, no number; ! = a repeat was not active.

SMILES	DENV2 CPE rescue	CaV13 ICDI inh	S100A4 inh HTS	MLL AF4-AF9 inh	SIRT5 block
C[C@H]1CN([C@@H](C)CO)S(=O)(=O)c2ccc(C3=CCCC3)cc2O[C@@H]1CN(C)C(=O)CC1CC1	70.2*	.	-3.7	-2.4	2.9
CCCNC(=O)C[C@H]1C[C@@H]2c3cc(NC(=O)Nc4ccccc4)ccc3O[C@@H]2[C@@H](CO)O1	9.1	.	.	.	.
CCOC(=O)CC1(C)Sc2ccccc2N1S(=O)(=O)c1ccc(C)cc1 (configuration not stated)	63.2*	-4.6	-4.2	-3.6	.
CO[C@H]1CN(C)C(=O)c2ccc(NC(=O)Nc3ccccc3F)cc2OC[C@@H](C)N(CC2CC2)C[C@H]1C	-0.5	.	-4.4	-1.1	4.9
C[C@@H]1CN([C@H](C)CO)S(=O)(=O)c2ccc(/C=C/c3ccccc3)cc2O[C@@H]1CN(C)C(=O)NC1CCCC1	-2.9	.	-4.6	5.5	21.1*
C[C@@H]1CN([C@H](C)CO)C(=O)c2cc(NC(=O)NC3CCCCC3)ccc2O[C@H]1CN(C)C(=O)Nc1ccc(F)cc1	2.4	.	-0.1	0.1	-1.0
C[C@@H]1CCCCO[C@H](CN(C)C(=O)CCCN(C)C)[C@@H](C)CN([C@@H](C)CO)C(=O)c2cc(N(C)C)ccc2O1	7.0	.	-51.1	-2.0	16.2*
COc1ccc2cc(C(=O)NCc3ccccc3)c(=O)oc2c1	-1.3	-5.2	-4.7	-3.1	-0.8
C[C@@H]1CN([C@@H](C)CO)C(=O)c2cc(NS(C)(=O)=O)ccc2O[C@@H](C)CCCCO[C@H]1CN(C)CC1CC1	-0.3	.	15.7	-3.8	-1.7
Cc1ccc(S(=O)(=O)N(C)C[C@H]2OCCCC[C@H](C)Oc3ccc(N(C)C)cc3C(=O)N([C@@H](C)CO)C[C@@H]2C)cc1	5.7	.	10.3	15.9	2.3
COc1ccc(S(=O)(=O)N(C)C[C@H]2OCCCC[C@@H](C)Oc3ccc(NS(=O)(=O)c4ccc(C)cc4)cc3C(=O)N([C@@H](C)CO)C[C@H]2C)cc1	1.0	.	-13.0	1.0	24.5*
COc1cccc2c1C(=O)c1c(O)c3c(c(O)c1C2=O)CC(O)(C(=O)CO)CC3OC1CC(N(C)C)C(O)C(C)O1 (configuration not stated)	-3.4	-23.1	+	?	0.3
O=C(Cc1ccncc1)N1CC(=O)N2[C@H](CO)[C@H](c3ccc(C4=CCCC4)cc3)[C@@H]2C1	-8.6	.	2.1	0.2	-0.6
O=C(C[C@@H]1C=C[C@H](NC(=O)CN2CCOCC2)[C@H](CO)O1)NC1CCCCC1	0.2	.	0.0	-2.5	17.9*
Cc1noc(C)c1S(=O)(=O)Nc1ccc2c(c1)C(=O)N([C@H](C)CO)C[C@H](C)[C@H](CN(C)Cc1ccncc1)OCCCC[C@@H](C)O2	26.2*	.	2.4	0.5	-0.5
C[C@H](CO)N1C[C@H](C)[C@H](CN(C)S(=O)(=O)c2cn(C)cn2)OCCCC[C@H](C)Oc2ccc(NC(=O)C3CCCCC3)cc2C1=O	-5.6	.	-12.9	-5.9	-0.8
C[C@@H]1CN([C@H](C)CO)S(=O)(=O)c2ccc(-c3cccc(C#N)c3)cc2O[C@H]1CN(C)C(=O)c1cccnc1	3.0	.	-4.3	0.5	3.3
COc1ccc(S(=O)(=O)N(C)C[C@@H]2Oc3c(NC(=O)CCCCCC(=O)Nc4ccccc4N)cccc3C(=O)N([C@H](C)CO)C[C@@H]2C)cc1	35.5*	.	1.3	-1.7	.
Cc1ccc(S(=O)(=O)N(C)C[C@H]2OCCCC[C@@H](C)Oc3ccc(NC(=O)Nc4ccc(C(F)(F)F)cc4)cc3C(=O)N([C@@H](C)CO)C[C@H]2C)cc1	24.5*	.	7.6	-0.8	0.6
CC(C)NC(=O)N(C)C[C@@H]1OCCCC[C@@H](C)Oc2ccc(NC(=O)C3CCCCC3)cc2C(=O)N([C@H](C)CO)C[C@H]1C	3.1	.	10.4	-3.8	0.8
C[C@@H]1CN([C@@H](C)CO)C(=O)c2cc(C#CCC3CCCC3)cnc2O[C@H]1CN(C)S(=O)(=O)c1cccs1	37.8*	.	-2.5	0.4	-1.7
C/C=C/c1ccc([C@H]2[C@H]3CN(C(=O)c4cccc(F)c4)CC(=O)N3[C@H]2CO)cc1	15.7	.	-9.8	-3.5	-1.7
C[C@H](CO)N1C[C@H](C)[C@H](CN(C)CC2CCOCC2)Oc2cc(-c3cccnc3)ccc2S1(=O)=O	5.7	.	4.3	-1.3	-3.4
CN1C[C@H]2[C@@H](c3ccccc31)[C@H](CO)N2C(=O)C1CCCC1	12.8	.	1.6	1.3	-1.8
COc1cc(OC)cc(-c2c(-c3cccs3)c3cc(-c4cccc5[nH]ccc45)ccc3n2C)c1	4.7	-4.9	-5.4	-3.5	.
SMILES	DENV2 CPE rescue	CaV13 ICDI inh	S100A4 inh HTS	MLL AF4-AF9 inh	SIRT5 block
O=C(NCc1ccccc1)C(c1ccco1)N(C(=O)c1csnn1)C1CC1 (configuration not stated)	5.4	-2.5	1.0	41.0*	-4.1
COc1ccc(S(=O)(=O)N(C)C[C@H]2Oc3ccc(NS(=O)(=O)c4ccc(F)cc4)cc3CC(=O)N([C@@H](C)CO)C[C@@H]2C)cc1	76.7*	.	-4.1	0.7	8.9
COc1ccc(-c2oc3ccc(-c4cc(OC)c(OC)c(OC)c4)cc3c2-c2ccc(OC)nc2)cc1	80.2*	-5.4	5.6	3.0	.
CCOC(=O)c1c(C)[nH]c(C)c1C(=O)COC(=O)c1cc2ccccc2cc1O	4.5	-19.5	-20.5	-1.5	111.6*
C[C@@H]1CCCCO[C@@H](CN(C)CC2CC2)[C@@H](C)CN([C@H](C)CO)C(=O)c2cc(NC(=O)Nc3ccc(F)cc3)ccc2O1	77.8*	.	-2.2	8.0	-3.3
O=S(=O)(NN=Cc1cccc(Cl)c1)c1ccccc1	27.7*	-10.3	3.1	-1.8	1.2
C[C@H](CO)N1C[C@H](C)[C@H](CN(C)C(=O)Nc2ccccc2)Oc2ccc(NS(=O)(=O)c3ccc(F)cc3)cc2CC1=O	-10.4	.	9.4	-2.3	0.5
CN1C(=O)c2cc(NS(=O)(=O)c3ccc(Cl)cc3)ccc2OC[C@@H]2O[C@H](CC(=O)N3CCc4ccccc4C3)CC[C@H]21	39.9*	.	-6.5	-1.3	5.6
CC(C)NC(=O)N[C@H]1CC[C@@H](CC(=O)O)O[C@H]1CO	-0.3	.	3.3	-4.0	1.3
C[C@H](CO)N1C[C@H](C)[C@H](CN(C)S(=O)(=O)c2cn(C)cn2)Oc2cc(C#Cc3ccccc3)ccc2S1(=O)=O	-12.8	.	-1.4	-2.5	-1.2
CCCNC(=O)N1CC2(CCN(CC3CC3)CC2)c2c([nH]c3cc(OC)ccc23)[C@@H]1CO	24.4*	.	4.4	8.5	5.0
CCOc1ccc(Nc2nc3cc(S(=O)(=O)CC)ccc3o2)cc1	4.5	-14.2	-4.2	-11.5	17.7*
C[C@H](CO)N1C[C@H](C)[C@@H](CN(C)Cc2ccncc2)Oc2c(NC(=O)Nc3ccc(C(F)(F)F)cc3)cccc2C1=O	-4.7	.	-9.4	0.9	0.7
CO[C@H]1CN(C)C(=O)c2cc(NC(=O)CC(F)(F)F)ccc2OC[C@@H](C)N(C(=O)C2CC2)C[C@H]1C	37.6*	.	-31.0	-1.2	.
C[C@H]1CN([C@@H](C)CO)S(=O)(=O)c2ccc(/C=C/c3ccccc3)cc2O[C@@H]1CN(C)C(=O)NC1CCCC1	-3.9	.	7.3	8.2	31.9*
C[C@H](CO)N1C[C@H](C)[C@H](CN(C)Cc2ccccc2)OCCCC[C@H](C)Oc2ccc(NC(=O)NC3CCCCC3)cc2C1=O	29.2*	.	-16.8	5.2	7.0
O=C1c2ccccc2C(=O)c2c1ccc1c(=O)n(C3CCCCC3)[nH]c21	.	-2.7	-6.2	.	18.8*
O=S(=O)(N[C@@H]1CC[C@H](CCn2cc(-c3ccccn3)nn2)O[C@@H]1CO)c1cccc(Cl)c1	12.9	.	2.3	1.1	3.5

Screens as filed in PubChem BioAssay.
